Measured values reported in ChEMBL document CHEMBL3272224, “Synthesis and hypotensive activity of N-alkyl-N"-cyano-N'-pyridylguanidines” (J Med Chem, 1978).

Tests used:
[1] = Toxicity in po dosed mouse assessed as mortality after 7 days; conditions: in vivo
Rattus norvegicus [2] = experiment: Hypotensive activity in po dosed spontaneously hypertensive Wistar-Okamoto rat assessed as dose required to cause 30 mmHg fall of blood pressure administered for 5 days; assay type: functional; conditions: 120 h, read-out: MED
[3] = Toxicity in po dosed Sprague-Dawley rat assessed as mortality after 7 days; assay type: organism-based; conditions: in vivo
Rattus norvegicus [4] = experiment: Hypotensive activity in spontaneously hypertensive Wistar-Okamoto rat assessed as maximum change in mean blood pressure at 2.5 mg/kg, po relative to control; assay type: functional
In short: (§1)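 Spontaneously hypertensive Wistar-Okamoto rats, five per dose, received compound orally, dissolved or suspended in 0.5% carboxymethylcellulose. Blood pressure was measured indirectly by tail cuff in restrained conscious rats before dosing and at 2, 4, 6, 8, 12 and 24 h. Maximum change was measured after a single administration and given as mean ± error.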

Rattus norvegicus [5] = experiment: Hypotensive activity in spontaneously hypertensive Wistar-Okamoto rat assessed as maximum change in mean blood pressure at 1 mg/kg, po relative to control; assay type: functional; in short: as §1
Rattus norvegicus [6] = experiment: Hypotensive activity in spontaneously hypertensive Wistar-Okamoto rat assessed as time required for persistence of hypotensive effect at 2.5 mg/kg, po; assay type: functional
In short: (§2)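 SHR (Wistar-Okamoto), five per dose, were given an oral dose in 0.5% carboxymethylcellulose. Indirect cuff pressure in restrained conscious rats was read before dosing and at 2, 4, 6, 8, 12 and 24 h. Duration (h) was scored while pressure remained 15 mmHg or more below the initial reading.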

Rattus norvegicus [7] = experiment: Hypotensive activity in spontaneously hypertensive Wistar-Okamoto rat assessed as time required for persistence of hypotensive effect at 1 mg/kg, po; assay type: functional; in short: as §2
Canis familiaris [8] = experiment: Hypotensive activity in conscious renal hypertensive dog assessed as maximum change in mean blood pressure at 0.5 mg/kg, po measured for 8 hrs relative to control; assay type: functional, Canis lupus familiaris
In short: (§3)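 Renal hypertensive dogs, conscious, dosed orally in soft gelatin capsules, three dogs per dose. Mean blood pressure was taken indirectly with an Arteriosonde, standing animals in a semi-insonorized room, just before dosing and then hourly for 8 h. Maximum change was measured after a single administration and given as mean ± error.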

Canis familiaris [9] = experiment: Hypotensive activity in conscious renal hypertensive dog assessed as maximum change in mean blood pressure at 1 mg/kg, po measured for 8 hrs relative to control; assay type: functional, Canis lupus familiaris; in short: as §3
Canis familiaris [10] = experiment: Hypotensive activity in conscious renal hypertensive dog assessed as time required for persistence of hypotensive effect at 0.5 mg/kg, po measured for 8 hrs; assay type: functional, Canis lupus familiaris
In short: (§4)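 Conscious renal hypertensive dogs received single oral doses in soft gelatin capsules, three per dose. Indirect standing blood pressure was read before dosing and hourly to 8 h. Duration (h) was the time the pressure stayed 15 mmHg or more below the initial value, which was taken as persistence of the hypotensive effect.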

Canis familiaris [11] = experiment: Hypotensive activity in conscious renal hypertensive dog assessed as time required for persistence of hypotensive effect at 1 mg/kg, po measured for 8 hrs; assay type: functional, Canis lupus familiaris; in short: as §4

In the case of CC(=O)Nc1ccc(N/C(=N/C#N)NC(C)(C)C)cc1, the LD50 at 168 h [1] is reported as over 1000 mg/kg and the minimal effective dose (Rattus norvegicus [2]) is reported as over 50 mg/kg.
Work on Cc1cc(C)c(/N=C(\NC#N)NC(C)(C)C)c(C)n1 yielded an LD50 at 168 h [1] of over 1000 mg/kg and a minimal effective dose (Rattus norvegicus [2]) of over 50 mg/kg.
CCC(CC)/N=C(\NC#N)Nc1cccnc1 showed an LD50 at 168 h [1] of 600 mg/kg and a minimal effective dose (Rattus norvegicus [2]) of 20 mg/kg.
CCOC(=O)/N=C(/Nc1cccnc1)NC(C)(C)CC showed an LD50 at 168 h [1] of 600 mg/kg and a minimal effective dose (Rattus norvegicus [2]) of 20 mg/kg.
Cc1nn(C)c(C)c1N/C(=N/C#N)NC(C)(C)C showed an LD50 at 168 h [1] of over 1000 mg/kg and a minimal effective dose (Rattus norvegicus [2]) of 5 mg/kg.
Molecule Cn1nc(-c2ccc(Cl)cc2)cc1N/C(=N/C#N)NC(C)(C)C has an LD50 at 168 h [1] of over 1000 mg/kg and a minimal effective dose (Rattus norvegicus [2]) of over 50 mg/kg.
With N#CN/C(=N\C1CCCCCCC1)Nc1ccncc1 the LD50 at 168 h [1] was 600 mg/kg and the minimal effective dose (Rattus norvegicus [2]) was over 20 mg/kg.
With NNc1nncc2ccccc12 [HYDRALAZINE] the LD50 at 168 h [3] was 107 mg/kg, the Activity (Rattus norvegicus [4]) was -64 mmHg and the Activity (Rattus norvegicus [5]) was -36 mmHg. It also gave a Time (Rattus norvegicus [6]) of over 8 h, a Time (Rattus norvegicus [7]) of 4 h and an Activity (Canis familiaris [8]) of -21 mmHg. It also gave an Activity (Canis familiaris [9]) of -42 mmHg, a Time (Canis familiaris [10]) of 2 h and a Time (Canis familiaris [11]) of 6 h.
CC(/N=C(\NC#N)Nc1ccncc1)C1CC1 (configuration not stated) gave an LD50 at 168 h [1] of 200 mg/kg and a minimal effective dose (Rattus norvegicus [2]) of 3 mg/kg.
N#C/N=C(/Nc1cccnc1)NC12CC3CC(CC(C3)C1)C2 showed an LD50 at 168 h [1] of over 1000 mg/kg and a minimal effective dose (Rattus norvegicus [2]) of 50 mg/kg.
With Cc1cccc(C)c1/N=C(\NC#N)Nc1cccnc1 the LD50 at 168 h [1] was over 1000 mg/kg and the minimal effective dose (Rattus norvegicus [2]) was 50 mg/kg.
With CC(C)(C)/N=C(\NC#N)Nc1ccccn1 the LD50 at 168 h [1] was 600 mg/kg and the minimal effective dose (Rattus norvegicus [2]) was over 20 mg/kg.
CCC(CC)/N=C(\NC#N)Nc1ccncc1 showed an LD50 at 168 h [1] of 200 mg/kg and a minimal effective dose (Rattus norvegicus [2]) of 2.5 mg/kg.
CC(C)C(=O)N(/C(=N\C#N)Nc1cccnc1)C(C)(C)C gave an LD50 at 168 h [1] of over 1000 mg/kg and a minimal effective dose (Rattus norvegicus [2]) of 10 mg/kg.
Molecule CCC(C)C(C)/N=C(\NC#N)Nc1ccncc1 (configuration not stated) has an LD50 at 168 h [1] of 250 mg/kg and a minimal effective dose (Rattus norvegicus [2]) of 8 mg/kg.
